Active and inactive are the calls of the source. The rule behind the calls is not given here.
Assays:
[1] = species: Mus musculus; test: Otoprotective activity against gentamicin-induced outer hair cell death in CD-1 mouse cochlea at 20 uM after 48 hrs by TRITC-phalloidin staining-based microscopic analysis relative to control; assay type: functional
Summary of the method: (§1)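 Mouse cochlear cultures coincubated for 48 h with 5 μM gentamicin plus compound (5, 10 or 20 μM). OHCs counted in a 300 μm long segment of the mid-basal cochlea. Counts compared with 0.5% DMSO control and with gentamicin + 0.5% DMSO cultures.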

[2] = species: Mus musculus; test: Inhibition of MET in CD-1 mouse cochlea outer hair cells assessed as reduction in MET currents at 10 uM measured at -160 mV to +80 mV membrane potential by patch clamp assay
Summary of the method: (§2)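 OHC MET currents recorded before and during exposure to 10 μM compound. Fractional block taken as the current during exposure relative to the control current at each membrane potential.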

[3] = Cytotoxicity against CD-1 mouse cochlea assessed as induction of cell damage at 20 uM in presence of gentamicin after 48 hrs by confocal microscopic analysis; assay type: toxicity, tissue-based
Summary of the method: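 Mouse cochlear cultures exposed 48 h to 5 μM gentamicin plus 20 μM compound, with 0.5% DMSO and gentamicin-only controls. Hair cells and bundle morphology imaged, including confocal imaging of IHC stereociliary bundles. OHC survival counted in a 300 μm segment of the mid-basal region.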

[4] = species: Mus musculus; test: Inhibition of MET in CD-1 mouse cochlea outer hair cells assessed as blockade of MET currents at 10 uM measured at -164 mV membrane potential by patch clamp assay relative to control; summary of the method: as §2
[5] = Binding affinity to MET in CD-1 mouse cochlear outer hair cells measured at -84 mV membrane potential in presence of calcium by patch clamp assay
[6] = species: Mus musculus; test: Otoprotective activity against gentamicin-induced outer hair cell death in CD-1 mouse cochlea at 10 uM after 48 hrs by TRITC-phalloidin staining-based microscopic analysis relative to control; assay type: functional; summary of the method: as §1
[7] = species: Mus musculus; test: Inhibition of MET in CD-1 mouse cochlea outer hair cells assessed as blockade of MET currents at 10 uM measured at -160 mV to +80 mV membrane potential by patch clamp assay relative to control; summary of the method: as §2
[8] = species: Mus musculus; test: Otoprotective activity against gentamicin-induced outer hair cell death in CD-1 mouse cochlea at 5 uM after 48 hrs by TRITC-phalloidin staining-based microscopic analysis relative to control; assay type: functional; summary of the method: as §1

Row | SMILES | Activity [1] | inhibition [2] | inhibition [4] | Activity [8] | other results
1 | COc1ccccc1OCCNCCOc1ccccc1OC | inactive | inactive |  |  | 
2 | COc1ccccc1OCCNCC(O)COc1ccccc1OC (centres undefined) | inactive | inactive |  |  | 
3 | OC(CNCCOc1ccccc1)COc1cccc2[nH]c3ccccc3c12 (centres undefined) | inactive |  | 50 to 60% |  | Activity [3]: Toxic
4 | CN[C@@H]1[C@H](O[C@H]2[C@H](O[C@@H]3[C@@H](O)[C@H](O)[C@@H](NC(=N)N)[C@H](O)[C@H]3NC(=N)N)O[C@@H](C)[C@]2(O)CO)O[C@@H](CO)[C@H](O)[C@H]1O |  |  |  |  | Kd [5]: 7 µM
5 | CC(C)NCC(O)COc1cccc2ccccc12 (centres undefined) | inactive |  |  |  | 
6 | COc1ccccc1OCCN(CCOc1ccccc1OC)CC(O)COc1cccc2[nH]c3ccccc3c12 (centres undefined) | Active |  | Active | inactive | Activity [6]: inactive; inhibition [7]: 40%
7 | COc1ccccc1OCCCCCCOc1cccc2[nH]c3ccccc3c12 | inactive |  |  |  | Activity [3]: Toxic
8 | CCCCNCC(O)COc1cccc2[nH]c3ccccc3c12 (centres undefined) | Active |  | 50 to 60% | inactive | Activity [6]: inactive
9 | COc1ccccc1OCCN(CCN1CCOCC1)CC(O)COc1cccc2[nH]c3ccccc3c12 (centres undefined) | Active | Active |  | inactive | 
10 | Cn1cc(C(F)(F)F)nc1-c1ccc(OCC(O)CNCCOc2ccc(O)c(C(N)=O)c2)cc1 (centres undefined) | inactive |  |  |  | 
